Three compounds from ChEMBL document CHEMBL1140550, “New 'chemical probes' to examine the role of the hFPRL1 (or ALXR) receptor in inflammation” (Bioorg Med Chem Lett, 2007) can be followed below.

As usually defined, the EC50 is the concentration needed to bring the measured effect to its halfway point. The term IC50 denotes the concentration that inhibits the measured activity by half.

Structures are written as SMILES. Activity calls are given as the source filed them. The calls are words filed in the database; no cut-off is given here. Bounds are passed on as bounds.

Assay [1] addresses T1, N-formyl peptide receptor 2 (Homo sapiens, UniProt P25090).
T1 sequence (P25090 whole entry): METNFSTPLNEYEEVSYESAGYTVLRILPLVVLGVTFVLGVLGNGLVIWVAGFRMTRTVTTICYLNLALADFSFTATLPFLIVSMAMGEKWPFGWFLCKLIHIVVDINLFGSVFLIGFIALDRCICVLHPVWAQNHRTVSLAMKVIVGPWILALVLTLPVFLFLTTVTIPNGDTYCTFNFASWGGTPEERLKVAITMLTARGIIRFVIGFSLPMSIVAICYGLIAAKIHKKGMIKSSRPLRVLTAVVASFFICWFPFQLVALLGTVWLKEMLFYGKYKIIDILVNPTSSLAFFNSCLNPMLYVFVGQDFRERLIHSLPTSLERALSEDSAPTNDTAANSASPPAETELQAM
Nature of the assay: Agonist activity at human recombinant FPRL1 expressed in CHO cells assessed as calcium flux by aequorin based bioluminescence assay. The format is functional, cell-based. The method in brief: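 EC50 from Ca2+ flux in recombinant CHO cells co-expressing human FPRL1, Gα15 protein and aequorin. Values without standard deviation are the mean of two data points.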
A general note: A change in cytosolic calcium serves as a functional read-out for many receptors and channels.

Assay [2] addresses T2, fMet-Leu-Phe receptor (Homo sapiens, UniProt P21462).
T2 sequence (P21462 whole entry): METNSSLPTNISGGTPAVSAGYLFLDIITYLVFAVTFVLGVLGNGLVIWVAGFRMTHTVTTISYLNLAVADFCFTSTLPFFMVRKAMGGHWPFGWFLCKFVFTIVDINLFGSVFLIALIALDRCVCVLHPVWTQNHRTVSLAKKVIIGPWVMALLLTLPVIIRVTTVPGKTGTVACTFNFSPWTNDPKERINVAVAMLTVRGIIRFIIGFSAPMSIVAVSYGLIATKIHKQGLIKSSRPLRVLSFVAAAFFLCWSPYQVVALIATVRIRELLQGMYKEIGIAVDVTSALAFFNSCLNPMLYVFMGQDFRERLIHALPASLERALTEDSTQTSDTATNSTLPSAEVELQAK
Nature of the assay: Agonist activity at human recombinant FPR expressed in CHO cells assessed as calcium flux by aequorin based bioluminescence assay. Format: functional, cell-based. The method in brief: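 CHO cells stably transfected with human FPR, aequorin and Gα15 protein; EC50 derived from Ca2+ flux read by aequorin luminescence.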

Assay [3] can be described thus: Inhibition of fMLP-induced human PMN migration after 45 mins. Format: functional. As to conditions: 0.75 h. In short, it runs like this:
(§1)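 Human polymorphonuclear neutrophils from at least three donors, exposed to compound (final DMSO 0.1%). Migration toward a gradient of IL-8 or fMLP chemo-attractant (10 nM each) followed by fluorescence. Mean IC50 reported.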

Assay [4] can be described thus: Inhibition of IL8-induced human PMN migration after 45 mins. The format is functional. As to conditions: 0.75 h. In short, it runs like this:
as §1

For assay [5], the system named is Blood. Nature of the assay: Stimulation of IL6 secretion in human whole blood after 18 hrs. The format is functional, tissue-based. In short, it runs like this: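 Heparinized human whole blood, 50% final, preincubated with compound for 1 h at 37 °C, 5% CO2, then stimulated with IL-1β (300 pM final) for 18 h. Final DMSO 0.1%. IL-6 in supernatant/plasma measured by electrochemiluminescence immunoassay.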

`CCc1nc2ccccc2n1[C@@H]1CCN(C(=O)c2nc3ccc(OC)cc3[nH]2)C1`: the EC50 in assay [1] was 1.87 µM; in assay [2], > 10 µM.
As to `CC(C)c1c(NC(=O)Nc2ccc(Cl)cc2)c(=O)n(-c2ccccc2)n1C`, the IC50 in assay [3] was determined as 0.64 µM; in assay [4] it was 0.24 µM. Further, the result in assay [5] was Active.
As for `CC(C)c1c(NC(=O)Nc2ccccc2Cl)c(=O)n(-c2ccccc2)n1C`, the EC50 in assay [1] is > 10 µM.
